Experimental data: ChEMBL document CHEMBL3745695, “Novel Hits in the Correction of ΔF508-Cystic Fibrosis Transmembrane Conductance Regulator (CFTR) Protein: Synthesis, Pharmacological, and ADME Evaluation of Tetrahydropyrido[4,3-d]pyrimidines for the Potential Treatment of Cystic Fibrosis” (J Med Chem, 2015)
≈ marks a conversion by molar mass, not a printed value. Calls of active or inactive are those of the source. No cut-off for these calls is given here.

What was measured:
[1] = target: T1, Cystic fibrosis transmembrane conductance regulator (Homo sapiens, UniProt P13569, F508DEL); test: (§1) Corrector activity at human CFTR F508 deletion mutant expressed in FRT cells incubated for 25 mins with forskolin by YFP-based fluorescence analysis relative to control; format: cell-based
T1 sequence (P13569 as listed by the source): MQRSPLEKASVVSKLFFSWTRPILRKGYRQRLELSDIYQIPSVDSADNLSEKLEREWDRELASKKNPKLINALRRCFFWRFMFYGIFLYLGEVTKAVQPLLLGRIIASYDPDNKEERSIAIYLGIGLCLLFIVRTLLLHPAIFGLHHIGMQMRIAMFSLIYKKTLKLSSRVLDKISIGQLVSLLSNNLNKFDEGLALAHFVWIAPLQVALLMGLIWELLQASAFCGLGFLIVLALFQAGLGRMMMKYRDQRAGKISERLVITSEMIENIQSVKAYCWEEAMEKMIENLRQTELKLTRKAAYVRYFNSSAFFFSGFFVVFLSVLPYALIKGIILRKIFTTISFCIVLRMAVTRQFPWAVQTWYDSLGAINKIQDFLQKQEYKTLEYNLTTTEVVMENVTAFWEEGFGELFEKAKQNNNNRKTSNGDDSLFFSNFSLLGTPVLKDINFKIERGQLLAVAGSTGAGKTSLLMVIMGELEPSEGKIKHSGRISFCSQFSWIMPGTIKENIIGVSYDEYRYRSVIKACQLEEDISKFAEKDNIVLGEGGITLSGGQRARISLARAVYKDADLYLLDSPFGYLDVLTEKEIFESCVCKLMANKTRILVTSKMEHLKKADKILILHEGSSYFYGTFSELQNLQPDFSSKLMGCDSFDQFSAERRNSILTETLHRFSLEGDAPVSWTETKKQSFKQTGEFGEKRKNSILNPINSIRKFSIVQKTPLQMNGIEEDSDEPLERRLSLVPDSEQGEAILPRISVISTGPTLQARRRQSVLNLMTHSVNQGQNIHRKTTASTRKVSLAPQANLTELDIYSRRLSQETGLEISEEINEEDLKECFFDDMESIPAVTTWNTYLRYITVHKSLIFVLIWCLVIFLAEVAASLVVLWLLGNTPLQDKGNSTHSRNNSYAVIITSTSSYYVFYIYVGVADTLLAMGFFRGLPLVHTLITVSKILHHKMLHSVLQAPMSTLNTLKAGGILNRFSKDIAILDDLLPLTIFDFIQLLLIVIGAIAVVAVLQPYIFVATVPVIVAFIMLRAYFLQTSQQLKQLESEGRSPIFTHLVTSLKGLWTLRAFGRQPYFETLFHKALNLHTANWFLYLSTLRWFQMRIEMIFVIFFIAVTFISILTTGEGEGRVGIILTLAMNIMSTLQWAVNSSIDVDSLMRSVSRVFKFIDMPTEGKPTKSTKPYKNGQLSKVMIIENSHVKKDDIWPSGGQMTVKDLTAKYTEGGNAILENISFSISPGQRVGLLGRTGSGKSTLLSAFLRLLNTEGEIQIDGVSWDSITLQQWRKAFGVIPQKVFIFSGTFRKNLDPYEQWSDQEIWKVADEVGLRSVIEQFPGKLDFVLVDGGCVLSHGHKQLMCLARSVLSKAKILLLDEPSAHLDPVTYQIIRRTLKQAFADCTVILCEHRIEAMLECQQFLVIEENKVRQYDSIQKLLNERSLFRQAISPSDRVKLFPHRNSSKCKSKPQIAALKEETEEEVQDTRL
Outline: (§2)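 FRT cells co-expressing ΔF508-CFTR and YFP-H148Q/I152L, grown 18–24 h at 37 °C, then 18–24 h at 37 °C with test compound. Then 25 min in PBS with forskolin (20 μM) plus genistein (50 μM). Iodide injected (final 100 mM) with a 14-s read. Exponential fit of the final 11 s gave dF/dt. EC50/Emax from dose–response, normalized to DMSO (0%) and positive control (100%). Mean of 2–3 experiments.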

[2] = test system: Cystic fibrosis transmembrane conductance regulator (Homo sapiens), P13569 [F508del]; test: as §1; format: cell-based; outline: as §2
Cystic fibrosis transmembrane conductance regulator (Homo sapiens), P13569 [F508del], sequence (P13569 as listed by the source): as above

[3] = test system: Cystic fibrosis transmembrane conductance regulator (Homo sapiens), P13569 [F508del]; test: (§3) Corrector activity at human CFTR F508 deletion mutant expressed in human A549 cells incubated for 25 mins by YFP-based fluorescence analysis; format: cell-based
Outline: (§4)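 A549 cells stably co-expressing ΔF508-CFTR and YFP-H148Q/I152L, cultured in DMEM/F-12. Corrector treatment 18–24 h at 37 °C, then 25 min forskolin (20 μM) plus genistein (50 μM). Iodide injected (final 100 mM). Initial slope dF/dt taken from an exponential fit of the final 11 s. EC50/Emax from dose–response. Mean of 2–3 independent experiments.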

[4] = Solubility of the compound in 50 mM ammonium acetate buffer at 250 uM at pH 7.4 after 24 hrs by UPLC/UV/TOF-MS analysis; format: physicochemical; conditions: for solubility at 24 h, 250 µM: 50 mM ammonium acetate buffer, pH 7.4
Outline: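 From 10 mM DMSO stock, 250 μM in 50 mM ammonium acetate pH 7.4 (2.5% DMSO final). Shaken 24 h at room temperature, filtered, diluted 1:2. UPLC/UV (254 nm) quantified against a 250 μM standard in acetonitrile/buffer.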

[5] = target: Cystic fibrosis transmembrane conductance regulator (Homo sapiens) (UniProt P13569); test: Activity at human wild type CFTR expressed in FRT cells at 10 uM incubated for 25 mins with forskolin by YFP-based fluorescence analysis; format: cell-based
Cystic fibrosis transmembrane conductance regulator (Homo sapiens), sequence (P13569 whole entry, looked up): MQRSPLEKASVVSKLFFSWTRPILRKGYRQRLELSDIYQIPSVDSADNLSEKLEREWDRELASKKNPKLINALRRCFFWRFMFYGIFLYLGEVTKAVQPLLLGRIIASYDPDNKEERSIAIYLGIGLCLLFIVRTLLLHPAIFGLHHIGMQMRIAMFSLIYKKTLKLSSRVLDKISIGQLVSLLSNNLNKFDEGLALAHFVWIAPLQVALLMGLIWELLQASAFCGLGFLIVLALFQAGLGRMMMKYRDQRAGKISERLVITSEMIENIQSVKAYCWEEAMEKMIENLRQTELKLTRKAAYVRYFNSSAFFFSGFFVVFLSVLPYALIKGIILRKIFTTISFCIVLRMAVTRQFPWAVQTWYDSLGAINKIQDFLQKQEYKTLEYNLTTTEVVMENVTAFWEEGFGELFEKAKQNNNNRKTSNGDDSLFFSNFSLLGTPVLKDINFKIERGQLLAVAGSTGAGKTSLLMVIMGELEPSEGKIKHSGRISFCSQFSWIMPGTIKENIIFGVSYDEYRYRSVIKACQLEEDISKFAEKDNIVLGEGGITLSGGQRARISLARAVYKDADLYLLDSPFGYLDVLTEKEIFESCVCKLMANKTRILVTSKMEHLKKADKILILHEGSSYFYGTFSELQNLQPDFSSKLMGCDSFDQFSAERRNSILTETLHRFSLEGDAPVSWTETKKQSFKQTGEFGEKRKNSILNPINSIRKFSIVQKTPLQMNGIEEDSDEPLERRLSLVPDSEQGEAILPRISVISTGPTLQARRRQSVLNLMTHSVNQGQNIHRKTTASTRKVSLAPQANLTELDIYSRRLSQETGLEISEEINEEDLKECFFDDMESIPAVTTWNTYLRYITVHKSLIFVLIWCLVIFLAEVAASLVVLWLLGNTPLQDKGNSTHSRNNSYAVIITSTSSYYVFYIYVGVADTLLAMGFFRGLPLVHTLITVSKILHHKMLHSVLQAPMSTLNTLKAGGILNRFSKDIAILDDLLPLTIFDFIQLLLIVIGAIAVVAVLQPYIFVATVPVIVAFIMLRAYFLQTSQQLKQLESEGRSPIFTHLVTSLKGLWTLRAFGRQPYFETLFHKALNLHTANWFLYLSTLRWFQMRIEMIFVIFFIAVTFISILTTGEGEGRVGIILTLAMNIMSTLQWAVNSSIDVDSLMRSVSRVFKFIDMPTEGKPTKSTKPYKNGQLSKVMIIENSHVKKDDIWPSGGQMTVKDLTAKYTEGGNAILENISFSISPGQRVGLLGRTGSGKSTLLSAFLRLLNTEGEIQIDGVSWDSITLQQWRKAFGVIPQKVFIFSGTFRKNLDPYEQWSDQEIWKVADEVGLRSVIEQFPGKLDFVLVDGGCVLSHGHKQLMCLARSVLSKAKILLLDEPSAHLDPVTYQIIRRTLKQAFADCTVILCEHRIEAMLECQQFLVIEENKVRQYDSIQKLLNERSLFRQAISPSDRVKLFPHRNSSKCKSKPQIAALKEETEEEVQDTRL
Outline: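 FRT cells stably co-expressing human CFTR and halide-sensing YFP-H148Q/I152L, plated 50,000 cells/well. At assay, PBS wash, then 25 min in PBS with forskolin (20 μM). Iodide solution injected (final I⁻ 100 mM) during a 14-s fluorescence reading (ex 500, em 535 nm). The final 11 s were fitted exponentially to give initial slope dF/dt. Test compounds at 10 μM, normalized to DMSO (100%). Mean of 2 or 3 independent experiments.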

[6] = test system: Cystic fibrosis transmembrane conductance regulator (Homo sapiens), P13569 [F508del]; test: Corrector activity at human CFTR F508 deletion mutant expressed in FRT cells at 15 uM incubated for 25 mins with forskolin by YFP-based fluorescence analysis relative to control; format: cell-based
[7] = Permeability of compound at 10 uM after 4 hrs by PAMPA; format: ADME
Outline: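 PAMPA with porcine brain lipid (2% w/v in dodecane). Compound 10 μM in HBSS/Hepes pH 7.4 in the donor well, 4 h at 37 °C and 80% humidity, warfarin membrane-integrity control. Donor and acceptor concentrations by UPLC-MS-TOF; effective permeability Pe calculated.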

[8] = Apparent permeability from apical to basolateral side in MDCK cells at 10 uM incubated for 2 hrs by LC-MS analysis; format: ADME, cell-based, Canis lupus familiaris; conditions: dog
Outline: (§5)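 MDCK monolayers on inserts seeded 5 days earlier, TEER >70 Ohm×cm². Compound 10 μM in HBSS-Hepes added to the donor side, in duplicate, each direction. 2 h at 37 °C with agitation, sampled at 0 and 120 min, LC-MS. Integrity checked with Lucifer Yellow. Papp calculated for each direction; efflux ratio is B→A over A→B.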

[9] = Efflux ratio of permeability from basolateral to apical over apical to basolateral side of MDCK cells at 10 uM incubated for 2 hrs by LC-MS analysis; format: ADME, cell-based, Canis lupus familiaris; conditions: dog; outline: as §5
[10] = Stability in rat plasma assessed as compound remaining after 3 hrs by LC-MS/MS analysis; format: ADME, cell-free; conditions: read-out: Stability
Outline: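 Compound at 10 μM in 100% fresh rat plasma at 37 °C, sampled to 3 h. Quenched with 3 volumes cold acetonitrile, centrifuged 3000 g for 15 min, supernatant diluted 1:10 in water, LC-MS/MS. Reported as % remaining.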

CYP3A4 = CYP3A4 (Homo sapiens, UniProt P08684); test: Metabolic stability assessed as recombinant human CYP3A4-mediated drug degradation by measuring compound remaining incubated for 1 hr by MS analysis; format: ADME; conditions: read-out: Stability
CYP3A4, sequence (P08684 whole entry): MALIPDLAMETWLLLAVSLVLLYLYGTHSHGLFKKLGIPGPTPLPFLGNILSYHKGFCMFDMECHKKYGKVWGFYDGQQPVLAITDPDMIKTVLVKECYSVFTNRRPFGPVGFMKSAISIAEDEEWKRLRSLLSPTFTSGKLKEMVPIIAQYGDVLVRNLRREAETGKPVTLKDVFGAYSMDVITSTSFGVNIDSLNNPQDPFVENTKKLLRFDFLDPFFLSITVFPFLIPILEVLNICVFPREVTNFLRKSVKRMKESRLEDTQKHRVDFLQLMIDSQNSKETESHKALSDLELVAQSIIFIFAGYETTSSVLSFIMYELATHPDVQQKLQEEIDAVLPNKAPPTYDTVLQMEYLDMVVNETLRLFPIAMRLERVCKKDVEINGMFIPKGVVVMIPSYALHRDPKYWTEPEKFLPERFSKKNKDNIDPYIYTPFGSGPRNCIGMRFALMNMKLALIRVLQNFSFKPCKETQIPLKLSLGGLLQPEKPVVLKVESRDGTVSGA
Outline: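 Recombinant hCYP3A4 at 20 pmol/mL, compound at 1 μM final with 0.25% organic solvent. 1 h at 37 °C with or without NADPH regenerating system, acetonitrile stop. Reported as % remaining by MS, NADPH sample versus the no-NADPH control.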

[11] = test system: Cystic fibrosis transmembrane conductance regulator (Homo sapiens), P13569 [F508del]; test: Corrector activity at human CFTR F508 deletion mutant expressed in FRT cells at 10 uM incubated for 25 mins with forskolin by YFP-based fluorescence analysis relative to control; format: cell-based
[12] = target: T1, Cystic fibrosis transmembrane conductance regulator; test: as §3; format: cell-based; outline: as §4

EC50 [1] [nM]	Emax [2] [%]	Emax [3]	solubility at 24 h, 250 µM [4] [µM]	Emax [5] [%]	Emax [6] [%]	permeability [7]	Papp A→B at 2 h, 10 µM [8] [×10⁻⁶ cm/s]	efflux ratio at 2 h, 10 µM [9]	remaining at 3 h [10] [%]	remaining at 1 h (CYP3A4) [%]	Emax [11] [%]	solubility ([4]; buffer, pH 7.4, 24 h, 250 µM) [µM]	EC50 [12] [nM]	SMILES
1400	56.6	34.4%	250 (≈ 107 µg/mL)	103	74.6	permeable	0.4	52.3	85	71	–	–	–	NC(=O)C1CCN(c2nc(-c3ccccn3)nc3c2CN(Cc2ccccc2)CC3)CC1
2200	92.9	–	1 (≈ 0.511 µg/mL)	–	–	–	–	–	–	13	41.4	–	–	COc1ccc(S(=O)(=O)N2CCN(C(C)c3nc(OC4CCCCC4)c4ccccc4n3)CC2)cc1 (stereo unspecified)
3100	53.4	inactive	180 (≈ 82.4 µg/mL)	–	–	permeable	1.8	18.1	101	100	–	–	–	CN1CCN(CCCNc2nc(-c3ccccn3)nc3c2CN(Cc2ccccc2)CC3)CC1
1100	114	–	–	115	–	–	–	–	–	55	100	1 (≈ 0.457 µg/mL)	–	COc1ccc(Cl)cc1Nc1nc(-c2sc(NC(=O)c3ccccc3)nc2C)cs1
700	65.6	61.7%	198 (≈ 94.4 µg/mL)	–	–	permeable	3.1	12.1	93.2	25	–	–	1900	CC(=O)NC1CCN(c2nc(-c3ccccn3)nc3c2CN(Cc2ccc(Cl)cc2)CC3)CC1
